Assay results taken from ChEMBL document CHEMBL4825662 (J Med Chem, 2021).
Values after ≈ are worked out from the molar mass of the structure shown.

Columns and labels:
[1] = Half life in Beagle dog at 3 mg/kg, po measured after 0.03 to 24 hrs by UHPLC-TOF method; type: ADME, organism-based, Canis lupus familiaris; conditions: in vivo, time 0.03-24 hrs
[2] = Half life in human hepatocytes at 3 uM measured up to 60 mins by LC-MS/MS analysis; type: ADME, cell-based, Hepatocyte
[3] = test system: Human orthopneumovirus; experiment: Antiviral activity against Respiratory syncytial virus A2 infected in human Huh7 cells by Plaque reduction assay; type: functional, organism-based; conditions: A2, Huh-7
How it was run: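 Huh-7 cells were infected with RSV strain A2 in the presence of compound. Values are the average of at least two testing occasions.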

[4] = Half life in human liver microsomes preincubated followed by NADPH addition and measured up to 45 mins by LC-MS/MS analysis; type: ADME, Microsome
[5] = Protein binding in dog plasma assessed as unbound fraction at 5 uM by LC-MS/MS analysis based equilibrium dialysis method; type: ADME, cell-free, Canis lupus familiaris
[6] = Cytotoxicity against human HepG2 cells by MTT assay; type: cell-based
How it was run: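 Viability was assessed by MTT after culture with compound at 0.01 nM to 100 μM, run in parallel with plaque reduction assays. Values are the average of at least two testing occasions.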

[7] = Half life in Beagle dog hepatocytes at 3 uM assessed per million cells measured up to 60 mins by LC-MS/MS analysis; type: ADME, cell-based, Canis lupus familiaris, Hepatocyte
[8] = Volume of distribution at steady state in CD1 mouse at 1 mg/kg, iv measured after 0.083 to 24 hrs by UHPLC-TOF method; type: ADME, organism-based; conditions: in vivo, time 0.083-24 hrs, read-out: Vdss
How it was run: (§1)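 Male CD-1 mice, acclimatized and individually housed, dosed IV and PO as amorphous-solid suspension. Terminal cardiac-puncture blood into heparinized tubes on wet ice, centrifuged at 4 °C within 15 min; plasma snap-frozen at −20 °C. IV arm sampled 2 min–24 h, oral arm 5 min–24 h. Plasma analysed by UHPLC-quadrupole-TOF MS.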

[9] = Half life in Beagle dog at 0.3 mg/kg, iv measured after 0.03 to 24 hrs by UHPLC-TOF method; type: ADME, organism-based, Canis lupus familiaris; conditions: in vivo, time 0.03-24 hrs
How it was run: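 Dogs dosed IV as a suspension of amorphous solid. Serial blood at 2, 5, 15 min and 1, 2, 4, 8, 12, 24 h into heparinized tubes, centrifuged at 4 °C for 10 min at 3000g. Plasma snap-frozen and stored at −20 °C, then analysed by UHPLC-TOF.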

[10] = Intrinsic clearance in human hepatocytes at 3 uM assessed per million cells measured up to 60 mins by LC-MS/MS analysis; type: ADME, cell-based, Hepatocyte; conditions: read-out: CLH
[11] = Intrinsic clearance in human liver microsomes preincubated followed by NADPH addition and measured up to 45 mins by LC-MS/MS analysis; type: ADME, Microsome
[12] = Apparent permeability across basolateral side to apical side in MDCK-MDR1 cells at 10 uM measured at 60 mins by LC-MS/MS analysis; type: ADME, cell-based, Canis lupus familiaris; conditions: dog
[13] = Half life in CD1 mouse at 1 mg/kg, iv measured after 0.03 to 24 hrs by UHPLC-TOF method; type: ADME, organism-based; conditions: in vivo, time 0.03-24 hrs
[14] = Tmax in Beagle dog at 3 mg/kg, […] by UHPLC-TOF method; type: ADME, organism-based, Canis lupus familiaris; conditions: in vivo, po
[15] = Thermodynamic solubility in PBS at 1 to 100 uM at pH 7.4 by HPLC-UV method; type: physicochemical; conditions: dose 1-100 µM, read-out: Therm_solubility
[16] = Protein binding in rat plasma assessed as unbound fraction at 5 uM by LC-MS/MS analysis based equilibrium dialysis method; type: ADME, cell-free
[17] = Clearance in Beagle dog at 0.3 mg/kg, iv measured after 0.03 to 24 hrs by UHPLC-TOF method; type: ADME, organism-based, Canis lupus familiaris; conditions: in vivo, time 0.03-24 hrs
[18] = Protein binding in human plasma assessed as unbound fraction at 5 uM by LC-MS/MS analysis based equilibrium dialysis method; type: ADME, cell-free
[19] = Intrinsic clearance in Beagle dog liver microsomes preincubated followed by NADPH addition and measured up to 45 mins by LC-MS/MS analysis; type: ADME, Canis lupus familiaris, Microsome
[20] = Intrinsic clearance in Beagle dog hepatocytes at 3 uM assessed per million cells measured up to 60 mins by LC-MS/MS analysis; type: ADME, cell-based, Canis lupus familiaris, Hepatocyte; conditions: read-out: CLH
[21] = Cmax in CD1 mouse at 10 mg/kg, po measured after 0.083 to 24 hrs by UHPLC-TOF method; type: ADME, organism-based; design: route oral, time 0.083-24 hrs, dose 10 mg/kg; conditions: in vivo
[22] = Half life in Beagle dog liver microsomes preincubated followed by NADPH addition and measured up to 45 mins by LC-MS/MS analysis
[23] = Intrinsic clearance in Sprague-Dawley rat liver microsomes preincubated followed by NADPH addition and measured up to 45 mins by LC-MS/MS analysis; type: ADME, Microsome
[24] = Apparent permeability across apical to basolateral side in MDCK-MDR1 cells at 10 uM measured at 60 mins by LC-MS/MS analysis; type: ADME, cell-based, Canis lupus familiaris; conditions: dog, MDCK-MDR1
[25] = Efflux ratio of apparent permeability in MDCK-MDR1 cells at 10 uM measured at 60 mins by LC-MS/MS analysis; type: ADME, cell-based, Canis lupus familiaris; conditions: dog, MDCK-MDR1
[26] = Oral bioavailability in CD1 mouse at 10 mg/kg measured after 0.03 to 24 hrs by UHPLC-TOF method; type: ADME, organism-based; conditions: in vivo, time 0.03-24 hrs; how it was run: as §1
[27] = Intrinsic clearance in rat hepatocytes at 3 uM assessed per million cells measured up to 60 mins by LC-MS/MS analysis; type: ADME, cell-based, Hepatocyte; conditions: read-out: CLH
[28] = Half life in rat hepatocytes at 3 uM measured up to 60 mins by LC-MS/MS analysis; type: ADME, cell-based, Hepatocyte
[29] = Oral bioavailability in Beagle dog at 3 mg/kg measured after 0.03 to 24 hrs by UHPLC-TOF method; type: ADME, organism-based, Canis lupus familiaris; conditions: in vivo, 3 mg/kg, time 0.03-24 hrs
How it was run: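 Dogs examined by a veterinary surgeon before each session, fed 2 h post-dose, water ad libitum, dosed as amorphous-solid suspension. Serial blood into heparinized tubes, centrifuged at 4 °C for 10 min at 3000g; plasma snap-frozen at −20 °C. IV sampling 2 min–24 h, oral 15 min–24 h. Plasma analysed by UHPLC-quadrupole-TOF MS.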

[30] = Clearance in CD1 mouse at 1 mg/kg, iv measured after 0.083 to 24 hrs by UHPLC-TOF method; type: ADME, organism-based; conditions: in vivo, time 0.083-24 hrs
[31] = Half life in CD1 mouse at 10 mg/kg, po measured after 0.083 to 24 hrs by UHPLC-TOF method; type: ADME, organism-based; conditions: in vivo, time 0.083-24 hrs
[32] = Tmax in CD1 mouse at 10 mg/kg, po measured after 0.083 to 24 hrs by UHPLC-TOF method; type: ADME, organism-based; conditions: in vivo, time 0.083-24 hrs; how it was run: as §1
[33] = Cmax in Beagle dog at 3 mg/kg, po measured after 0.03 to 24 hrs by UHPLC-TOF method; type: ADME, organism-based, Canis lupus familiaris; design: route oral, dose 3 mg/kg, time 0.03-24 hrs; conditions: in vivo

NCc1ccc2c(c1)nc(CN1C(=O)C3(CC3)c3ccc(F)cc31)n2C1CCOCC1
half-life [1]: 3.1 h | half-life at 3 µM [2]: 3.28 h | EC50 [3]: 2.4 nM | half-life [4]: 0.348 h | fraction unbound at 5 µM [5]: 0.497 | CC50 [6]: > 25000 nM | half-life at 3 µM [7]: > 16.7 h | Vd [8]: 5.5 L/kg | half-life [9]: 5.2 h | hepatocyte CLint at 3 µM [10]: 7.1 µL/min/1e6 cells | intrinsic clearance (CLint) [11]: 66.4 µL/min | Papp B→A at 1 h, 10 µM [12]: 40.6 ×10⁻⁶ cm/s | half-life [13]: 1.7 h | Tmax [14]: 0.5 h | solubility thermodynamic [15]: 1270 µM (≈ 534 µg/mL) | fraction unbound at 5 µM [16]: 0.399 | clearance [17]: 19.2 mL/min/kg | fraction unbound at 5 µM [18]: 0.548 | intrinsic clearance [19]: 0.4 µL/min | hepatocyte CLint at 3 µM [20]: 0.8 µL/min/1e6 cells | Cmax [21]: 450 ng/mL | half-life [22]: 55.8 h | Microsomal intrinsic clearance [23]: 5.2 µL/min | Papp A→B at 1 h, 10 µM [24]: 0.4 ×10⁻⁶ cm/s | efflux ratio at 1 h, 10 µM [25]: 94 | bioavailability [26]: 39.4% | hepatocyte CLint at 3 µM [27]: 21.2 µL/min/1e6 cells | half-life at 3 µM [28]: 1.02 h | F [29]: 163% | clearance [30]: 58 mL/min/kg | half-life [31]: 1.4 h | Tmax [32]: 1.7 h | Cmax [33]: 505 ng/mL
